The subject of test [1] is bloodstream stage of Trypanosoma brucei brucei. The experiment in a line: Viability assay for T. brucei brucei. Type of test: cell-based. The conditions noted are these: 24 h.
The subject of test [2] is redox biosensor hGrx1-roGFP2 in bloodstream T. b. brucei. The experiment in a line: Redox reporter assay for T. brucei brucei. As to conditions: compound at its EC50 for 1 h; p < 0.001 compared to DMSO-treated parasites. The test is classed as cell-based, Trypanosoma brucei brucei. A digest of the protocol:
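Exponential-phase bloodstream parasites expressing the redox biosensor were exposed for 1 h to the test compound, with 1% v/v DMSO as vehicle and untreated cells as minimum. Diamide at 500 μM for 20 min gave maximum oxidation. Samples were then incubated for 20 min with 1 mM DTT. Flow cytometry gave % biosensor oxidation relative to these maximum and minimum conditions.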
For orientation: In a reporter assay the amount or activity of a reporter protein is the signal.

Where [3] appears, read: Trypanosoma brucei, bloodstream parasites, 24 h incubation, compounds tested at 5 μM.

A word on the EC50: it is the concentration giving half of the maximal effect. A higher EC50 goes with weaker potency. As a reminder, the viability is a read-out of living cells in per cent, often relative to untreated cells.

On to `N=C(N)c1ccc(N=NNc2ccc(C(=N)N)cc2)cc1` [Ber, Berenil, reference compound], for which the concentration for a half-maximal effect (EC50) in test [1] (bloodstream T. b. brucei, concentration-response curves) came to 430 ± 70 nM.

For the compound `OC[C@H]1O[C@@H]([Se]Cc2ccc3ccccc3n2)[C@H](O)[C@@H](O)[C@@H]1O` [compound 11, Quinolin-2-ylmethyl 1-seleno-β-D-glucopyranoside], in test [1] (Trypanosoma brucei), the EC50 is around 5000 nM and the viability at 5 µM was 57.5 ± 3.8%.

For `CC(=O)OC[C@H]1O[C@@H]([Se]Cc2ccc3ccccc3n2)[C@H](OC(C)=O)[C@@H](OC(C)=O)[C@@H]1OC(C)=O` [compound 12, Quinolin-2-ylmethyl 2,3,4,6-tetra-O-acetyl-1-seleno-β-D-glucopyranoside], in test [2], the “significant oxidation of the redox biosensor (in words)” value is “Except for the quinolino Se-glycoside 12”.

In test [1] (setting [3]), `COc1ccc2c(C[Se][C@@H]3O[C@H](CO)[C@@H](O)[C@H](O)[C@H]3O)cc(=O)oc2c1` [compound 13, 7-Methoxycoumarin-4-ylmethyl 1-seleno-β-D-glucopyranoside] displayed a viability at 5 µM of 57.3 ± 0.4%.

In the case of `COc1ccc2c(C[Se][C@@H]3O[C@H](CO)[C@H](O)[C@H](O)[C@H]3O)cc(=O)oc2c1` [compound 14, 7-Methoxycoumarin-4-ylmethyl 1-seleno-β-D-galactopyranoside], the viability at 5 µM in test [1] (setting [3]) was at most 50%.

The values are drawn from PMC10938134 (International Journal for Parasitology: Drugs and Drug …, 2024).
